What all share (format): functional, cell-based
The nature of test [1]: Antiproliferative activity against human androgen-dependent LNCaP-LN3 cells after 72 hrs by MTS/PMS assay. Particulars: LNCaP-LN3, 72 h. Summed up: (§1)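 Cells kept in Advanced DMEM/F12 (1:1) with non-essential amino acids, 2 mM L-glutamine, penicillin, streptomycin and 10% FBS at 37 °C, 5% CO2. Seeded at 2000/well, attached overnight. Compound added in DMSO across a concentration range (1% DMSO final) for 72 h. Viable cells read by MTS/PMS and normalized to 1% DMSO controls (100%). IC50 taken from separate triplicate experiments.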

The nature of test [2]: Antiproliferative activity against human MDA1986 cells after 72 hrs by MTS/PMS assay. To be noted: MDA1986, 72 h. Summed up: as §1
The test system of another test is B16-F10. Kind of test: Antiproliferative activity against mouse B16F10 cells after 72 hrs by MTS/PMS assay. To be noted: B16-F10, 72 h. Summed up:
as §1

A further test has as its system SK-BR-3. Kind of test: Antiproliferative activity against human SKBR3 cells expressing HER2 after 72 hrs by MTS/PMS assay. Particulars: SK-BR-3, 72 h. An outline of the steps: as §1
Another test relates to SK-MEL-28. Kind of test: Antiproliferative activity against human SK-MEL-28 cells after 72 hrs by MTS/PMS assay. To be noted: SK-MEL-28, 72 h. An outline of the steps: as §1
In a further test the test system is MCF7. Kind of test: Antiproliferative activity against human MCF7 cells expressing estrogen receptor after 72 hrs by MTS/PMS assay. To be noted: MCF7, 72 h. An outline of the steps: as §1
Test [3] is described as follows: Antiproliferative activity against human JMAR cells after 72 hrs by MTS/PMS assay. An outline of the steps:
as §1

Test [4] in a line: Antiproliferative activity against human androgen-independent PC3MM2 cells after 72 hrs by MTS/PMS assay. To be noted: PC3MM2, 72 h. An outline of the steps: as §1

As for `COc1cccc(-c2cc(C(=O)Nc3cc4cc(OC)c(O)c(C)c4oc3=O)ccc2OC)c1`, the IC50 came to 15.8 µM in test [1]; 6.7 µM in test [2]; 5.77 µM in the test on B16-F10; 3.23 µM in the test on SK-BR-3; 12.4 µM in the test with SK-MEL-28; 11.7 µM in the test with MCF7. In addition, the values for the IC50 in test [3] and in test [4] were 24.6 µM and 11.2 µM, respectively.
Take `COc1cccc(-c2cc(C(=O)Nc3cc4ccc(OC5CCCN(C(C)=O)C5)c(C)c4oc3=O)ccc2OC)c1` (stereo not given): the IC50 in test [1] was 1.23 µM; in test [2] it was 22.4 µM; in the test on B16-F10 it was 12.4 µM; with SK-BR-3 it was above 50 µM; with SK-MEL-28, 20.9 µM; with MCF7, above 50 µM. The IC50 in test [3] is 15.1 µM; in test [4], 3.42 µM.
For the molecule `COc1cccc(-c2cc(C(=O)Nc3cc4ccc(O[C@H]5OCC[C@@H](O)[C@H]5O)c(C)c4oc3=O)ccc2OC)c1`, the IC50 in test [1] amounted to 1.2 µM; in test [2], 3.7 µM; in the test on B16-F10, 8.56 µM; in the test on SK-BR-3, 6.71 µM; with SK-MEL-28 it was 15.8 µM; in the test with MCF7 it was 42.6 µM. Further, the IC50 in test [3] amounted to 6.14 µM; in test [4], 12.9 µM.
As for `COc1cccc(-c2cc(C(=O)Nc3cc4ccc(OC5CCCN(C)C5)c(OC)c4oc3=O)ccc2OC)c1` (stereo not given), the IC50 in test [1] is 1.78 µM; in test [2], 11.4 µM; in the test with B16-F10 it was 1.51 µM; with SK-BR-3, 1.4 µM; with SK-MEL-28, 7.14 µM; in the test with MCF7 it was 1.38 µM. For the same molecule, the IC50 in test [3] came to 7.5 µM; in test [4], 2.16 µM.
`CNCCOc1ccc2cc(NC(=O)c3ccc(OC)c(-c4cccc(OC)c4)c3)c(=O)oc2c1C`: the IC50 in test [1] is above 100 µM; in test [2], 21.9 µM; in the test on B16-F10, 37.4 µM; with SK-BR-3 it was 5.36 µM; in the test with SK-MEL-28 it was 25.6 µM; in the test on MCF7, 9.8 µM. Also, the IC50 amounted to 35.1 µM in test [3] and 14 µM in test [4].
Regarding `COc1cccc(-c2cc(C(=O)Nc3cc4ccc(O[C@@H]5C[C@H](O)CO5)c(C)c4oc3=O)ccc2OC)c1`, the IC50 is 4.96 µM in test [1]; 18.8 µM in test [2]; 9.37 µM in the test on B16-F10; above 100 µM in the test with SK-BR-3; 12.4 µM in the test on SK-MEL-28; above 100 µM in the test with MCF7. Further, the IC50 in test [3] is 6.19 µM; in test [4], 26.8 µM.
In the case of `COc1cccc(-c2cc(C(=O)Nc3cc4cc(OC)c(OC5CNC[C@@H](O)[C@H]5O)c(C)c4oc3=O)ccc2OC)c1` (stereo not given in full), the IC50 in test [1] was found to be 9.45 µM; in test [2], 13.8 µM; in the test with B16-F10, 5.04 µM; in the test with SK-BR-3, 3.65 µM; in the test with SK-MEL-28 it was 13.8 µM; in the test on MCF7, 3.34 µM. Besides, the IC50 in test [3] was determined as 11.5 µM; in test [4], 6.84 µM.
For the molecule `COc1cccc(-c2cc(C(=O)Nc3cc4ccc(O[C@H]5C[C@H](O)CO5)c(C)c4oc3=O)ccc2OC)c1`, the IC50 in test [1] was 3.72 µM; in test [2], 6.9 µM; in the test on B16-F10 it was 12.7 µM; in the test with SK-BR-3, 35.2 µM; in the test with SK-MEL-28, 21.4 µM; with MCF7 it was above 100 µM. The IC50 stood at 24.1 µM in test [3] and 10.1 µM in test [4].
In the case of `COc1cccc(-c2cc(C(=O)Nc3cc4cc(OC)c(OC5CCCNC5)c(C)c4oc3=O)ccc2OC)c1` (stereo not given), the IC50 in test [1] is 3.66 µM; in test [2], 6.4 µM; with B16-F10, 1.84 µM; with SK-BR-3, 2.27 µM; in the test with SK-MEL-28, 7.19 µM; in the test on MCF7 it was 2.9 µM. Also, the results for the IC50 in test [3] and in test [4] were 5.7 µM and 2.59 µM, respectively.
`COc1cccc(-c2cc(C(=O)Nc3cc4ccc(OC5CCCNC5)c(OC)c4oc3=O)ccc2OC)c1` (stereo not given): the IC50 in test [1] was determined as 12.7 µM; in test [2], 12.8 µM; with B16-F10, 0.64 µM; in the test with SK-BR-3, 2.61 µM; in the test with SK-MEL-28, 14.7 µM; in the test on MCF7 it was 3.29 µM. Besides, the IC50 stood at 12.7 µM in test [3] and 10.4 µM in test [4].

As a reminder, the IC50 is the midpoint of a concentration-inhibition curve. Read a high IC50 as weaker potency in that assay.

Source of the values: ChEMBL document CHEMBL1795208 (J Med Chem, 2011).
